Consider five molecules from publication PMC6221991 (Structure (London, England : 1993), 2018).

By EC50 is commonly meant the midpoint of the concentration-response curve. In general, inhibition refers to the drop in the measured response relative to a control, in per cent.

Series [1] has as its system 3T3-L1 cells. Briefly: Differentiation of 3T3-L1 cells. The class given is cell-based, Mus musculus. The settings on record: for RNA-seq differential gene expression: 3T3-L1 cells, 6 days. A digest of the protocol: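 Mouse 3T3-L1 embryo fibroblasts grown in DMEM with 10% heat-inactivated FBS, 2mM L-glutamine and 1% penicillin/streptomycin at 37 °C, 5% CO2. Test compound (1μM) added from the first day of differentiation; six days' incubation. Lipid droplets stained with Oil Red. Gene expression by qPCR: SYBR green, ΔΔ-Ct method normalised to Tbp. RNA-seq used stranded (dUTP) cDNA libraries. Mean ± SEM.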

Series [2] has as its system PPRE. Briefly: full length PPRE transactivation assay. The class given is cell-based. The conditions noted are these: for EC50 PPRE: full length PPRE assay.
For series [3], the target named is T1, human PPARα (hPPARα) (Homo sapiens, UniProt Q07869).
T1 sequence (Q07869 239-466 limits assumed): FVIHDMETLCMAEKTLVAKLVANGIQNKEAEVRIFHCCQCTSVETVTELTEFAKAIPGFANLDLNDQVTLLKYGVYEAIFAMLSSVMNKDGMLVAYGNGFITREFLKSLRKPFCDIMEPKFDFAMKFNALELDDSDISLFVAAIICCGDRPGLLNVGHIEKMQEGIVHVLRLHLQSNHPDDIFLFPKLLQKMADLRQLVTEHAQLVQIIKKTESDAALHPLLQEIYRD
The series can be described thus: PPARα GAL-4 transactivation assay in HEK293T cells. Format: cell-based.

Series [4] can be described thus: Plasma exposure following oral administration in mice. Format: in vivo, C57BL/6 mice.
In series [5] the target is T2, phosphorylation of PPARγ at S273 (pS273) (Homo sapiens, UniProt P37231).
T2 sequence (P37231 1-505): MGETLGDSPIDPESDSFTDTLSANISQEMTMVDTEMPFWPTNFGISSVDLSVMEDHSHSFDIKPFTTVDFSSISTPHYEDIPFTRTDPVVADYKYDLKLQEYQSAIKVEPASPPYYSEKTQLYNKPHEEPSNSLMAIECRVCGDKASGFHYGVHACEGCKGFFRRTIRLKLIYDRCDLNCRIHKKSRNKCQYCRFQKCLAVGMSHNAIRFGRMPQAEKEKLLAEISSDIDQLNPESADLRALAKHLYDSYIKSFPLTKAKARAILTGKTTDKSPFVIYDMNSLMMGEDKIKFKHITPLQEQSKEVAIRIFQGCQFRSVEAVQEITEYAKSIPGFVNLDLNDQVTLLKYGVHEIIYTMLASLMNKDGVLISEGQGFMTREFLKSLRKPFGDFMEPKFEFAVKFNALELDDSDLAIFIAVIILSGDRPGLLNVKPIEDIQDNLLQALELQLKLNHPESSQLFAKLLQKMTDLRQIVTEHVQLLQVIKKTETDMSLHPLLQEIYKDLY
The series can be described thus: In vitro Cdk5 kinase assay, phosphorylation of PPARγ at S273. Format: biochemical. The conditions noted are these: vs DMSO only controls. The procedure, abridged:
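1 μg immuno-purified WT PPARγ substrate pre-incubated with test compound for 30 min. Active Cdk5/p35 kinase then added in 25 mM Tris-HCl pH 7.5, 5 mM β-glycerophosphate, 2 mM DTT, 0.1 mM Na3VO4, 10 mM MgCl2 and 20 μM ATP, for 15 min at 30 °C. After SDS–PAGE, phospho-Ser in the K/R-S-P-K/R motif was detected with an anti-CDK-substrate antibody.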

The target of series [6] is T3, PPARγ Gal-4 (Homo sapiens, UniProt P37231).
T3 sequence (P37231 238-503 limits assumed): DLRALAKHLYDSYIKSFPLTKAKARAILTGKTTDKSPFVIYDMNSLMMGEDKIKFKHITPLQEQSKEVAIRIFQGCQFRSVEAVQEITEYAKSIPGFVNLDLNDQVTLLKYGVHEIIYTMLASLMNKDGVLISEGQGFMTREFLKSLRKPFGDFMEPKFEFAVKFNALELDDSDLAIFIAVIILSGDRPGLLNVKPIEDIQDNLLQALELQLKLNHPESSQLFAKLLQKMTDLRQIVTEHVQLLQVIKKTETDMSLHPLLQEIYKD
The series can be described thus: Gal4-PPARγ-LBD cell-based transactivation assay in HEK293T cells.

The target in series [7] is T4, His-PPARγ (Homo sapiens, UniProt P37231).
T4 sequence (P37231 1-505): T2 sequence (P37231 1-505)
The series can be described thus: TR-FRET NR box peptide recruitment assay. The class given is biochemical. The settings on record: FITC-labeled peptides. For orientation: TR-FRET usually uses a lanthanide donor and a delayed reading to cut background.

Series [8] has as its target T5, hPPARδ (Homo sapiens, UniProt Q03181).
T5 sequence (Q03181 1-441): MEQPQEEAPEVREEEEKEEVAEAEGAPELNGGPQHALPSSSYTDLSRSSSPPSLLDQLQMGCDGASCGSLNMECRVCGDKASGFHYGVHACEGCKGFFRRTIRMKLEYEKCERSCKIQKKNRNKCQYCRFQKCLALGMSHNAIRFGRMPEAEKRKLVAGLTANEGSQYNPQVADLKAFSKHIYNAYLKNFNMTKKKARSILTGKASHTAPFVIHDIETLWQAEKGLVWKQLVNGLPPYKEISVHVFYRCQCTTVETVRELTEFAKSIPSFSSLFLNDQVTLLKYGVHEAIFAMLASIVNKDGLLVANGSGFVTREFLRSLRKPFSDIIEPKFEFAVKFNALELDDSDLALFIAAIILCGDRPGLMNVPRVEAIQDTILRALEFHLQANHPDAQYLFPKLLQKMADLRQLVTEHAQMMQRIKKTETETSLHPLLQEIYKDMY
Briefly: hPPARδ-Gal4 transactivation assay. The settings on record: Figure S1A. The class given is cell-based.

For series [9], the target named is T2, phosphorylation of PPARγ at S273 (pS273). The settings on record: ref Choi et al., 2010; cited from earlier work.
Series [10] addresses T6, PPARγ LBD (human, UniProt P37231 231-505).
T6 sequence (looked up): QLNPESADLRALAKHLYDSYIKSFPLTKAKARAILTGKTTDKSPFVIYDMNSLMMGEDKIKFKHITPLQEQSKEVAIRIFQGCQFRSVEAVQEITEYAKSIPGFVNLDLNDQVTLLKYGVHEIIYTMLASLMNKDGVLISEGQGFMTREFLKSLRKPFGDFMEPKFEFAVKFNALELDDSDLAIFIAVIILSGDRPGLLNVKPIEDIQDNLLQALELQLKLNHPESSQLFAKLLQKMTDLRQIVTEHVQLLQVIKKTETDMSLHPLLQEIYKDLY
The series can be described thus: cross-linking.

Regarding `CN(CCOc1ccc(CC2SC(=O)NC2=O)cc1)c1ccccn1` (centres unmarked) [Rosiglitazone, reference compound], in series [1], the “RNA-seq differential gene expression” value is “robust activation of a large gene set containing many known PPARγ target genes”. Moreover, the EC50 in [2] (read-out: EC50 PPRE) turned out to be 10 nM.

In the case of `Cc1c(C)n(Cc2ccc(-c3ccccc3C(=O)O)cc2)c2ccc(C(=O)N[C@@H](C)c3ccc([N+](=O)[O-])cc3)cc12` [SR1664, reference compound], in [3] (read-out: EC50 PPARα GAL-4), the EC50 was 8600 nM. Also, the plasma concentration result in series [4] (C57BL/6 mice, oral, 40mg.kg−1, two hours after dosing) was “less than 1 μM”. For the same molecule, in series [2], the “EC50 PPRE” value is reported as “No activity”.

`Cc1c(C)n(Cc2ccc(C(C)(C)C(=O)O)cc2)c2ccc(C(=O)N[C@@H](C)c3cccc(C4CC4)c3)cc12` [SR11023, (S)-2-(4-((5-((1-(3-cyclopropylphenyl)ethyl)carbamoyl)-2,3-dimethyl-1H-indol-1-yl)methyl)phenyl)-2-methylpropanoic acid]: the “% inhibition p273-PPARγ” value in series [5] (20μM, 20 µM) is 77%. For the same molecule, in [5] (read-out: % inhibition p273-PPARγ, 2μM), the inhibition at 2 µM worked out at 25%. Further, the “EC50 PPARα GAL-4” value in series [3] is recorded as “No activity”. For the same molecule, the “transcriptional agonism, hPPARα-Gal4 transactivation” value in [3] (Figure S1A) is recorded as “no transcriptional agonism”. The “RNA-seq differential gene expression” value in [1] was “very modest regulation of only a small subset of PPARγ controlled genes”. The “adipogenic activity (lipid formation, aP2 and cd36 expression)” value in series [1] (differentiated 3T3-L1 cells, 1μM, six days) is on record as “minimal adipogenic activity”. Moreover, in series [6] (EC50 PPARγ Gal-4, HEK293T), the EC50 came out at 2760 nM. Moreover, in series [6] (HEK293T), the “Max.Stim. PPARγ Gal-4” value came to 10%. In addition, the “shift of the dose response curve for rosiglitazone in the GAL4-PPARG assay” value in series [6] (data not shown) is “significantly right-shift the dose response curve for rosiglitazone”. Also, in series [7], the “PPARγ interaction with coactivator NR box peptides p300 and SRC1–2” value is recorded as “no enhanced interaction”; the “PPARγ interaction with corepressor peptides NCOR1–3 and SMRT-2” value was “increased”. This molecule also came in with a concentration at 2 h in series [4] (C57BL/6, mouse, plasma, po, 40 mg.kg−1) of 70 µM. Further, the “transcriptional agonism, hPPARδ-Gal4 transactivation” value in series [8] was “no transcriptional agonism”. Further, the “EC50 PPRE” value in [2] is on record as “No activity”.

For MRL24, in series [7], the “PPARγ interaction with coactivator NR box peptides p300 and SRC1–2” value is listed as “enhanced the association”; the “PPARγ interaction with corepressor peptides NCOR1–3 and SMRT-2” value is reported as “facilitated dissociation”. The “inhibition of p273-PPARγ compared with Rosi” value in series [9] was “More potent than Rosi to inhibit p273 ([Choi et al., 2010])”.

As to LTERHKILHRLLQEGSPSD [SRC1–2 NR box peptide], the binding result in [10] is “binds”.
